Converted amounts (≈) assume the structure as drawn. The source made the active and inactive calls. No cut-off for these calls is given here.
Columns and labels:
Staphylococcus aureus [1] = experiment: Antibacterial activity against Staphylococcus aureus ATCC 29213 by broth microdilution assay; assay type: functional
Procedure, shortened: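 Broth microdilution MIC per CLSI recommendations; reproducibility within one 2-fold dilution of the end point.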

[2] = biological target: T1, Cell division protein FtsZ (Staphylococcus aureus) (UniProt P0A031); experiment: Inhibition of Staphylococcus aureus ATCC 29213 FtsZ assessed as lowest drug level required for ballooning of cells by light microscopy
T1 sequence (whole entry): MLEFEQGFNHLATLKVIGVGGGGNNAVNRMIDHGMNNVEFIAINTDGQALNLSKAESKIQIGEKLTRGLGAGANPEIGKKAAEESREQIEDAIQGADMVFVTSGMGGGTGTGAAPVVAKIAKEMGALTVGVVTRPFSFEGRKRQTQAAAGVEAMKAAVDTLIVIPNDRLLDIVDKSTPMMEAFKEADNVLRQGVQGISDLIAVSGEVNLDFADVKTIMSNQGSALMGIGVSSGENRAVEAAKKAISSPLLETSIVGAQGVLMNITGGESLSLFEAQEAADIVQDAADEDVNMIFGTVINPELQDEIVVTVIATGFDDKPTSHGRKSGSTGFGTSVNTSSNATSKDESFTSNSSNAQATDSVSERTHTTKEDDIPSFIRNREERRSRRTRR
Procedure, shortened: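 Cocci examined by light microscopy for morphology. Value is the lowest concentration at which ballooning appears; WT is recorded when morphology is unchanged.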

[3] = biological target: T1, Cell division protein FtsZ (Staphylococcus aureus); experiment: Inhibition of Staphylococcus aureus ATCC 29213 FtsZ assessed as appearance of enlarged cells at 2048 to 4096 ug/mL by light microscopy
Staphylococcus aureus [4] = experiment: Antibacterial activity against Staphylococcus aureus ATCC 29213 by broth microdilution assay in presence of 2% bovine serum albumin; assay type: functional
Procedure, shortened: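 Broth microdilution MIC per CLSI recommendations, with 2% w/v bovine serum albumin added to the assay medium to track the effect of protein on antibacterial activity.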

Plasma = experiment: Plasma protein binding in mouse at 10 uM by equilibrium dialysis; assay type: ADME, cell-free
Procedure, shortened: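 Binding to plasma measured by equilibrium dialysis of a 10 µM compound solution. Reported as fraction unbound or percent bound.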

SMILES	MIC (Staphylococcus aureus [1])	Activity [2]	MIC [2]	MIC (Staphylococcus aureus [4])	other results
NC(=O)c1c(F)ccc(OCc2nc3cc(-c4ncc[nH]4)ccc3s2)c1F	> 64 µg/mL				
NC(=O)c1c(F)ccc(OCc2nc3ccc(Cl)cc3s2)c1F	4 µg/mL (≈ 11.3 µM)	8 µg/mL			
NC(=O)c1c(F)ccc(OCc2nc3cccc(Cl)c3s2)c1F	4 µg/mL (≈ 11.3 µM)	8 µg/mL			
NC(=O)c1c(F)ccc(OCc2nc3cc(O)ccc3s2)c1F	32 µg/mL (≈ 95.1 µM)	64 µg/mL			
NC(=O)c1c(F)ccc(OCc2nc3c(Cl)cccc3s2)c1F	16 µg/mL (≈ 45.1 µM)	8 µg/mL			
Cc1csc(COc2ccc(F)c(C(N)=O)c2F)n1			16 µg/mL (≈ 56.3 µM)		
NC(=O)c1c(F)ccc(OCc2nc3ccc(-c4ccccc4)cc3s2)c1F	> 256 µg/mL				
COc1cccc(C(N)=O)c1	2050 µg/mL (≈ 13500 µM)			4100 µg/mL	inhibition [3]: Active
NC(=O)c1c(F)ccc(OCc2ccc3ccccc3n2)c1F			16 µg/mL (≈ 50.9 µM)	32 µg/mL	
NC(=O)c1ccc2sc(COc3ccc(F)c(C(N)=O)c3F)nc2c1	> 64 µg/mL				
NC(=O)c1c(F)ccc(OCc2nc3ccccc3o2)c1F	128 µg/mL (≈ 421 µM)		256 µg/mL (≈ 841 µM)		
CN(C)c1ccc2sc(COc3ccc(F)c(C(N)=O)c3F)nc2c1	> 64 µg/mL				
CCCCCCOc1ccc(F)c(C(N)=O)c1F			8 µg/mL (≈ 31.1 µM)	32 µg/mL	
Cc1cccc(COc2ccc(F)c(C(N)=O)c2F)n1			32 µg/mL (≈ 115 µM)	64 µg/mL	
NC(=O)c1c(F)ccc(OCc2nc3cc(C(F)(F)F)ccc3s2)c1F	0.25 µg/mL (≈ 0.644 µM)	0.5 µg/mL			
NC(=O)c1c(F)ccc(OCc2nc3cc(Br)ccc3s2)c1F	0.125 µg/mL (≈ 0.313 µM)	0.25 µg/mL			
COc1ccc2sc(COc3ccc(F)c(C(N)=O)c3F)nc2c1		2 µg/mL			
COc1cc2nc(COc3ccc(F)c(C(N)=O)c3F)sc2nc1Cl	16 µg/mL (≈ 41.5 µM)			> 64 µg/mL	
NC(=O)c1c(F)ccc(OCc2nc3ccccc3s2)c1F	2 µg/mL (≈ 6.24 µM)		4 µg/mL (≈ 12.5 µM)	8 µg/mL	
NC(=O)c1c(F)ccc(OCc2nc3cc(-c4ccccc4)cnc3s2)c1F	0.5 µg/mL (≈ 1.26 µM)			4 µg/mL	PPB (Plasma): 98.5%

Reference: ChEMBL document CHEMBL1157799, “Creating an antibacterial with in vivo efficacy: synthesis and characterization of potent inhibitors of the bacterial cell division protein FtsZ with improved pharmaceutical properties” (J Med Chem, 2010)
